Measurements: ChEMBL document CHEMBL4368920, “Discovery of 2,4-diamino-5-cyanopyrimidine derivatives as protein kinase C theta inhibitors with mitigated time-dependent drug-drug interactions” (Bioorg Med Chem, 2019)
In brackets after ≈: the same amount, converted by molar mass.

Legend:
CYP3A4 = CYP3A4 (Homo sapiens, UniProt P08684); assay: Time-dependent inhibition of CYP3A4 in human liver microsomes assessed as residual activity at 5 uM using midazolam as substrate preincubated for 30 mins followed by substrate addition and measured after 20 mins in presence of NADPH by LC-MS/MS analysis relative to control; format: ADME; details: probe midazolam, read-out: Activity
Chain of CYP3A4 (P08684 whole entry): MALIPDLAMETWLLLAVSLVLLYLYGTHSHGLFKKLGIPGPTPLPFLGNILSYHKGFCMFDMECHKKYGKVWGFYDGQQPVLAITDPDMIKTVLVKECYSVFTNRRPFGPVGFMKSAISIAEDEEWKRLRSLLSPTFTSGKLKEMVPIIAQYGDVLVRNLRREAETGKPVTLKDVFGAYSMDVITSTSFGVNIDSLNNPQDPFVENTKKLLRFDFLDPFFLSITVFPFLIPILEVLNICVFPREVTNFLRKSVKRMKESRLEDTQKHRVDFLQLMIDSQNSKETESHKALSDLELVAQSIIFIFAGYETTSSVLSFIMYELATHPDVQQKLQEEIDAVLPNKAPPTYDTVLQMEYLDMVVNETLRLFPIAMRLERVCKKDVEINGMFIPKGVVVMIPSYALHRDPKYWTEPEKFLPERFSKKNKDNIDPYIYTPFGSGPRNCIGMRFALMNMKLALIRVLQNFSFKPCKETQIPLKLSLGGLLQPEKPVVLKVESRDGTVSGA
Summary of the method: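 Human liver microsomes at 0.1 mg/mL in 100 mM potassium sodium phosphate (pH 7.4) with 1 mM NADPH and 0.1 mM EDTA, compound at 5 μM. Midazolam added either with no preincubation or after 30 min preincubation at 37 °C. Reaction run 20 min at 37 °C and stopped with acetonitrile. Residual activity is 30-min activity as a percentage of 0-min activity.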

[1] = Aqueous solubility of the compound at pH 6.8 at 130 uM after 20 hrs by HPLC analysis; format: physicochemical; details: aqueous solution
Summary of the method: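 DMSO stock diluted to 130 μM with pH 6.8 aqueous buffer. Incubated 20 h at 25 °C, precipitate removed by filtration, filtrate concentration measured by HPLC.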

[2] = molecular target: T1, Protein kinase C theta type (Homo sapiens, UniProt Q04759); assay: Inhibition of PKCtheta in human Jurkat cells assessed as reduction in IL2 production after 14 hrs by luciferase reporter gene assay; format: cell-based
T1 sequence (Q04759 whole entry): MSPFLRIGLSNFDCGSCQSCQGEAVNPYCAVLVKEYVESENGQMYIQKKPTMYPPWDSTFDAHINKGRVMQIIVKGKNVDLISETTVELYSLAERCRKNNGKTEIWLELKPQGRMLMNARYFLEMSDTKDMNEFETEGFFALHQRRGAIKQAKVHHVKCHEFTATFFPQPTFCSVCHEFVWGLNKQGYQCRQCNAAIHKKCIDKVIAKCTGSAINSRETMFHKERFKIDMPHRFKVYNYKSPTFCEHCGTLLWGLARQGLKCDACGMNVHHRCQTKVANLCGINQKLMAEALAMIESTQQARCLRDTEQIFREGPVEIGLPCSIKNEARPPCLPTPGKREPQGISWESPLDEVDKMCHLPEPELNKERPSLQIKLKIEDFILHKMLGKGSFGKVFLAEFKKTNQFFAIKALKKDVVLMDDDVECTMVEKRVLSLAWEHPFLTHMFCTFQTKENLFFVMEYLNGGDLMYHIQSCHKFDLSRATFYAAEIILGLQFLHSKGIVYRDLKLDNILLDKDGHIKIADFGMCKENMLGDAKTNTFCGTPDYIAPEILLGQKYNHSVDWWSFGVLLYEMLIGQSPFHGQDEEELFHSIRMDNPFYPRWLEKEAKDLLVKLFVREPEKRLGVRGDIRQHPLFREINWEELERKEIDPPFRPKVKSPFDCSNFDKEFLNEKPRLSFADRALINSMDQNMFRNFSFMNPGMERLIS
Summary of the method: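 Jurkat cells transiently transfected with a pGL3-IL2 promoter firefly luciferase plasmid. Stimulated with anti-CD3 plus anti-CD28 antibodies in the presence of compound for 14 h, then luciferase substrate added. IC50 from duplicates in one experiment.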

[3] = molecular target: T1, Protein kinase C theta type; assay: Inhibition of recombinant human full length PKCtheta using biotin-labelled STK substrate-1 as substrate after 60 mins by fluorescence assay
[4] = Elimination half life in Sprague-Dawley rat at 1 mg/kg, iv by LC-MS/MS analysis; format: ADME, organism-based; details: in vivo, read-out: beta t1/2 (converted)
Summary of the method: (§1)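 Female SD rats, 1 mg/kg given as a single i.v. or oral dose in DMF/propylene glycol/1N HCl/saline (25/25/0.2/49.8). Blood sampled at multiple times up to 24 h. Unchanged compound in plasma measured by LC-MS/MS. Parameters derived by noncompartmental analysis. F taken as the AUC ratio of oral to i.v. dosing. Each value is the mean of three animals.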

[5] = Cmax in Sprague-Dawley rat at 1 mg/kg, po by LC-MS/MS analysis; format: ADME, organism-based; set-up: dose 1 mg/kg, route oral; details: in vivo; summary of the method: as §1
[6] = Oral bioavailability in Sprague-Dawley rat at 1 mg/kg by LC-MS/MS analysis; format: ADME, organism-based; details: in vivo; summary of the method: as §1
[7] = AUC (0 to 24 hrs) in Sprague-Dawley rat at 1 mg/kg, po by LC-MS/MS analysis; format: ADME, organism-based; set-up: time < 24 hr, dose 1 mg/kg, route oral; details: in vivo; summary of the method: as §1
[8] = Total clearance in Sprague-Dawley rat at 1 mg/kg, iv by LC-MS/MS analysis; format: ADME, organism-based; details: in vivo; summary of the method: as §1
[9] = Volume of distribution at steady state in Sprague-Dawley rat at 1 mg/kg, iv by LC-MS/MS analysis; format: ADME, organism-based; details: in vivo, read-out: Vdss; summary of the method: as §1
Rattus norvegicus = assay: Immunosuppressive activity in Lewis rat transplanted with ACI rat cardiac tissue assessed as reduction in graft rejection by measuring mean survival days at 1 mg/kg, po administered for 14 consecutive days co-treated with tacrolimus (reference value: 7 days); format: functional
Summary of the method: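 ACI donor hearts into Lewis recipients, abdominal vascularized heterotopic transplant under aseptic conditions; pentobarbital 40 mg/kg i.p. anaesthesia. Agent in propylene glycol, given orally with tacrolimus (0.02 mg/kg) for 14 consecutive days starting on operation day. Graft survival recorded per animal and median survival time reported (n = 9).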

[10] = Tmax in Sprague-Dawley rat at 1 mg/kg, po by LC-MS/MS analysis; format: ADME, organism-based; details: in vivo; summary of the method: as §1
[11] = AUC (0 to 24 hrs) in Sprague-Dawley rat at 1 mg/kg, iv by LC-MS/MS analysis; format: ADME, organism-based; set-up: time < 24 hr, dose 1 mg/kg, route intravenous; details: in vivo; summary of the method: as §1

Row | SMILES | activity at 20 min, 5 µM (CYP3A4) [%] | solubility at 20 h, 130 µM [1] [µM] | IC50 [2] [nM] | IC50 [3] [nM] | other results
1 | CC(C)Oc1ncccc1CNc1ncc(C#N)c(NCC23CC4CC(C2)C(NC[C@H]2CC[C@H](O)CC2)C(C4)C3)n1 (stereo not given in full) | 87 | > 100 | 18 | 0.59 | 
2 | COc1ncccc1CNc1ncc(C#N)c(NCC23CC4CC(C2)C(NC[C@H]2CC[C@H](O)CC2)C(C4)C3)n1 (stereo not given in full) | 94 | > 50 | 43 | 1.9 | 
3 | COc1nnccc1CNc1ncc(C#N)c(NCC23CC4CC(C2)C(NC[C@H]2CC[C@H](O)CC2)C(C4)C3)n1 (stereo not given in full) |  | > 100 |  | > 100 | 
4 | CC(C)NC1C2CC3CC1CC(CNc1nc(NCc4ccccc4OC(F)(F)F)ncc1C#N)(C3)C2 (stereo not given) | 29 |  |  | < 1 | 
5 | N#Cc1cnc(NCc2ccccc2Cl)nc1NCC12CC3CC(C1)C(NC[C@H]1CC[C@H](O)CC1)C(C3)C2 (stereo not given in full) | 77 | 1.1 (≈ 0.589 µg/mL) | 22 | 1.4 | 
6 | CSc1ccccc1CNc1ncc(C#N)c(NCC23CC4CC(C2)C(NC[C@H]2CC[C@H](O)CC2)C(C4)C3)n1 (stereo not given in full) | 92 | 45 (≈ 24.6 µg/mL) | 16 | 0.94 | 
7 | CCSc1ncccc1CNc1ncc(C#N)c(NCC23CC4CC(C2)C(NC[C@H]2CC[C@H](O)CC2)C(C4)C3)n1 (stereo not given in full) | 80 | 16 (≈ 8.99 µg/mL) | < 3 | 0.46 | 
8 | N#Cc1cnc(NCc2ccccc2OC(F)(F)F)nc1NCC12CC3CC(C1)C(NCCO)C(C3)C2 (stereo not given) | 36 |  |  | 0.7 | 
9 | N#Cc1cnc(NCc2ccccc2OC(F)(F)F)nc1NCC12CC3CC(C1)C(N[C@H]1CC[C@@H](O)CC1)C(C3)C2 (stereo not given in full) | 43 |  |  | 0.66 | 
10 | N#Cc1cnc(NCc2ccccc2OC(F)(F)F)nc1NCC12CC3CC(C1)C(N[C@H]1CC[C@H](O)CC1)C(C3)C2 (stereo not given in full) | 64 |  |  | 0.38 | 
11 | N#Cc1cnc(NCc2ccccc2OC(F)(F)F)nc1NCC12CC3CC(C1)C(NC1CCOCC1)C(C3)C2 (stereo not given) | 41 |  |  | < 1 | 
12 | CC(C)Sc1ncccc1CNc1ncc(C#N)c(NCC23CC4CC(C2)C(NC[C@H]2CC[C@H](O)CC2)C(C4)C3)n1 (stereo not given in full) | 66 | < 1 | 3 | 0.23 | 
13 | CSc1ncccc1CNc1ncc(C#N)c(NCC23CC4CC(C2)C(NC[C@H]2CC[C@H](O)CC2)C(C4)C3)n1 (stereo not given in full) | 98 | > 50 | 10 | 0.44 | half-life [4]: 3.97 h; Cmax [5]: 12.4 ng/mL; bioavailability [6]: 58.3%; AUC(0-t) at 24 h [7]: 145 ng·h/mL; clearance [8]: 66.7 mL/min/kg; Vd [9]: 12.9 L/kg; MSD (Rattus norvegicus): 20 days; Tmax [10]: 3.33 h; AUC(0-t) at 24 h [11]: 248 ng·h/mL
14 | N#Cc1cnc(NCc2ccccc2OC(F)(F)F)nc1NCC12CC3CC(C1)C(N[C@H]1CC[C@H](N)CC1)C(C3)C2 (stereo not given in full) | 59 |  |  | 0.1 | 
15 | N#Cc1cnc(NCc2ccccc2OC(F)(F)F)nc1NCC12CC3CC(C1)C(NC[C@H]1CC[C@H](O)CC1)C(C3)C2 (stereo not given in full) | 70 | < 1 | 11 | 0.42 | 
16 | CS(=O)(=O)c1ncccc1CNc1ncc(C#N)c(NCC23CC4CC(C2)C(NC[C@H]2CC[C@H](O)CC2)C(C4)C3)n1 (stereo not given in full) |  | > 100 | 140 |  | 
17 | N#Cc1cnc(NCc2ccccc2OC(F)(F)F)nc1NCC12CC3CC(C1)C(NC1CCCCC1)C(C3)C2 (stereo not given) | 43 |  |  | 1.9 | 
18 | C[S+]([O-])c1ncccc1CNc1ncc(C#N)c(NCC23CC4CC(C2)C(NC[C@H]2CC[C@H](O)CC2)C(C4)C3)n1 (stereo not given in full) |  | > 100 | 170 | 32 | 
19 | N#Cc1cnc(NCc2ccccc2C(F)(F)F)nc1NCC12CC3CC(C1)C(NC[C@H]1CC[C@H](O)CC1)C(C3)C2 (stereo not given in full) | 63 |  | 17 | 0.57 | 
